Blank lines part the entries; values can stand above or below the molecule they belong to. Calls of active or inactive are those of the source. The rule behind the calls is not given here.
Key:
[1] = target: T1, Very long chain fatty acid elongase 6 (Homo sapiens, UniProt Q9H5J4); assay: Inhibition of human ELOVL6 expressed in Pichia pastoris using palmitoyl-CoA by long chain fatty acyl-CoA elongation assay
T1 sequence (Q9H5J4 whole entry): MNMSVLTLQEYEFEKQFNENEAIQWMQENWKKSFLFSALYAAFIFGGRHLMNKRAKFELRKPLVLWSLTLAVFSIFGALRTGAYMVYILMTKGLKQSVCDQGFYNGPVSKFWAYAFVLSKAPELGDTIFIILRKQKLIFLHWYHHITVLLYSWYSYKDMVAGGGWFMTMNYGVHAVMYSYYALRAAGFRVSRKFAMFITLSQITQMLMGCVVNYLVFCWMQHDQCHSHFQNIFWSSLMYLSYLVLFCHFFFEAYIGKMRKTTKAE
Summary of the method: (§1)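 Microsomes (3 μg) from Pichia pastoris SMD1168 expressing FLAG-tagged human or mouse ELOVL6 were incubated 1 h at 37 °C in 100 mM potassium phosphate pH 6.5 with 40 μM palmitoyl-CoA, 20 μM malonyl-CoA plus [14C]-malonyl-CoA, 500 μM NADPH, 200 μM BSA and 1 μM rotenone. DMSO was 1.0% final. After HCl hydrolysis, filter-retained 14C was counted. IC50 came from nonlinear regression on % of control.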

[2] = Unbound fraction in C57BL/6N mouse plasma; assay type: ADME, cell-free
Summary of the method: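 Equilibrium dialysis was run with C57BL/6N mouse plasma adjusted to pH 7.4 and spiked with 1 μM compound, dialysed against PBS for 6 h at 37 °C. Both sides were analysed by LC-MS/MS. Unbound fraction = Cf/Cp × 100. Mean of n = 3.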

[3] = Plasma concentration in C57BL/6J mouse at 30 mg/kg, po twice daily after 3 days; assay type: ADME, organism-based; parameters: dose 30 mg/kg, route oral
[4] = Plasma concentration in C57BL/6J mouse at 30 mg/kg, po after 2 hrs; assay type: ADME, organism-based; parameters: dose 30 mg/kg, route oral; conditions: read-out: Concentration_plasma
Summary of the method: (§2)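 Male C57BL/6J mice were given a single oral gavage of 30 mg/kg in 0.5% methylcellulose suspension. Plasma was sampled at 2, 4, 8 and 24 h, deproteinized with ethanol containing internal standard, and assayed. Values are means of n = 3 animals.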

[5] = target: T2, Very long chain fatty acid elongase 3 (Mus musculus, UniProt O35949); assay: Inhibition of mouse ELOVL3
T2 sequence (O35949 whole entry): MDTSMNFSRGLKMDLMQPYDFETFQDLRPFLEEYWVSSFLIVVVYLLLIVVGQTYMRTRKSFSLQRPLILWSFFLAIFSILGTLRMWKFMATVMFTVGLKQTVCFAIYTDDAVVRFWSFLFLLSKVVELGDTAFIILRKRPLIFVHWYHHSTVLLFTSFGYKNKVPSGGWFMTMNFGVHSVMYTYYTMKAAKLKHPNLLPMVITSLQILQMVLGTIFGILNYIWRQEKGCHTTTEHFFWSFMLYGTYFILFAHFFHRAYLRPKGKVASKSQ
Summary of the method: (§3)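 Microsomes were prepared from Pichia pastoris SMD1168 expressing FLAG-tagged human or mouse ELOVL. Incubation ran 1 h at 37 °C in 100 mM potassium phosphate pH 6.5 with 200 μM BSA, 500 μM NADPH, 1 μM rotenone, 20 μM malonyl-CoA plus [14C]-malonyl-CoA, and acyl-CoA: ELOVL1 and ELOVL3, 10 μM stearoyl-CoA; ELOVL2, 10 μM arachidonoyl-CoA; ELOVL5, 40 μM arachidonoyl-CoA. DMSO was 1.0% final. Products were acid-hydrolysed and filter-bound radioactivity counted.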

[6] = target: T3, Very long chain fatty acid elongase 3 (Homo sapiens, UniProt Q9HB03); assay: Inhibition of human ELOVL3; summary of the method: as §3
T3 sequence (Q9HB03 whole entry): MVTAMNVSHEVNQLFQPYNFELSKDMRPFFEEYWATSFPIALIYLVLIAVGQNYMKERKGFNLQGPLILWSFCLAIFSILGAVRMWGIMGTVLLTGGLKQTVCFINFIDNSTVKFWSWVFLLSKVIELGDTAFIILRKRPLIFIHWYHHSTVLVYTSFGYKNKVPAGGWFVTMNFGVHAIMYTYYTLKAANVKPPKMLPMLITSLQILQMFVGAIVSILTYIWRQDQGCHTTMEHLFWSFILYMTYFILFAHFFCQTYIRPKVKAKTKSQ

[7] = Plasma concentration in C57BL/6J mouse at 30 mg/kg, po after 4 hrs; assay type: ADME, organism-based; parameters: dose 30 mg/kg, route oral; conditions: read-out: Concentration_plasma; summary of the method: as §2
[8] = target: T4, Very long chain fatty acid elongase 2 (Homo sapiens, UniProt Q9NXB9); assay: Inhibition of human ELOVL2; summary of the method: as §3
T4 sequence (Q9NXB9 whole entry): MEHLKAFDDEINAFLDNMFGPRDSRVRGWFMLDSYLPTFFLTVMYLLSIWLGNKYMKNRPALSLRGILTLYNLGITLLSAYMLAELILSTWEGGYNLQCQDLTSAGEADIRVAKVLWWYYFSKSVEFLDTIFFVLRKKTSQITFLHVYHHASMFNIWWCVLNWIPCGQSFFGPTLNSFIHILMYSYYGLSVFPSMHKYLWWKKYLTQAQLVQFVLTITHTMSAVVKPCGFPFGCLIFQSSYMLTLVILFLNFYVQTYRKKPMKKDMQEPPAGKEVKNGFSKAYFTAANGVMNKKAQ

[9] = Half life in Sprague-Dawley rat at 1 mg/kg, iv; assay type: ADME, organism-based; parameters: dose 1 mg/kg, route intravenous; conditions: in vivo
Summary of the method: (§4)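 Male SD rats, single dose: iv 1 mg/kg in PEG400/EtOH/H2O 50/10/40 or oral gavage 3 mg/kg in 0.5% methylcellulose suspension. Plasma was sampled at multiple time points up to 24 h, deproteinized with ethanol containing internal standard, and assayed. Values are means of n = 3 animals. Bioavailability was taken from AUC0-∞ after iv versus po.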

[10] = target: T5, Very long chain fatty acid elongase 6 (Mus musculus, UniProt Q920L5); assay: Inhibition of ELOVL6 in mouse H2.35 cells assessed as elongation index; assay type: cell-based
T5 sequence (Q920L5 whole entry): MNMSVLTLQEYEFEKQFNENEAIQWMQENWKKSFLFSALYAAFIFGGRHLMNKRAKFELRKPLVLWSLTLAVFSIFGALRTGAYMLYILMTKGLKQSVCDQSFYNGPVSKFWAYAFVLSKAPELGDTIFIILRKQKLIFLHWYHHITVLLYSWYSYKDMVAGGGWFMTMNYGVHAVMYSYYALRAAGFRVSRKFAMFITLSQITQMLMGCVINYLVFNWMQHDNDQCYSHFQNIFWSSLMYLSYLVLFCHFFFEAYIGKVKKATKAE
Summary of the method: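 Subconfluent mouse hepatoma H2.35 cells were kept at 33 °C in DMEM with 200 nM dexamethasone and 4% FBS. Lipids were hydrolysed in NaOH at 70 °C, and fatty acids extracted and quantified by radio-HPLC. Elongation index = (C18:0 + C18:1) / (C16:0 + C16:1).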

[11] = tested on: Mus musculus; assay: Reduction of elongation index of total fatty acids in C57BL/6J mouse plasma at 30 mg/kg, po twice daily for 3 days; assay type: functional, organism-based; parameters: dose 30 mg/kg
Summary of the method: (§5)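 Male C57BL/6J mice received 30 mg/kg orally twice daily for 3 days. Liver and plasma were hydrolysed in NaOH/ethanol with C17:0 internal standard. Fatty acids were derivatized with 2-nitrophenylhydrazine and measured by HPLC-UV at 400 nm. Elongation index (C18/C16) was expressed as % of vehicle control. Six mice per group.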

[12] = Plasma clearance in Sprague-Dawley rat at 1 mg/kg, iv and 3 mg/kg, po; assay type: ADME, organism-based; summary of the method: as §4
[13] = Drug level in C57BL/6J mouse liver at 10 mg/kg, po after 2 hrs; assay type: ADME, organism-based; parameters: dose 10 mg/kg, route oral; conditions: read-out: Drug uptake
Summary of the method: (§6)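 Male C57BL/6J mice were given a single oral gavage of 10 mg/kg in 0.5% methylcellulose suspension. Abdominal-vein blood and liver were taken 2 h after dosing. Liver was homogenized in PBS pH 7.4. Plasma and homogenate were deproteinized with ethanol containing internal standard before analysis.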

[14] = Plasma concentration in C57BL/6J mouse at 10 mg/kg, po after 2 hrs; assay type: ADME, organism-based; parameters: dose 10 mg/kg, route oral; summary of the method: as §6
[15] = AUC (0 to infinity) in Sprague-Dawley rat at 1 mg/kg, iv and 3 mg/kg, po; assay type: ADME, organism-based; conditions: plasma; summary of the method: as §4
[16] = target: T6, Very long chain fatty acid elongase 1 (Homo sapiens, UniProt Q9BW60); assay: Inhibition of human ELOVL1; summary of the method: as §3
T6 sequence (Q9BW60 whole entry): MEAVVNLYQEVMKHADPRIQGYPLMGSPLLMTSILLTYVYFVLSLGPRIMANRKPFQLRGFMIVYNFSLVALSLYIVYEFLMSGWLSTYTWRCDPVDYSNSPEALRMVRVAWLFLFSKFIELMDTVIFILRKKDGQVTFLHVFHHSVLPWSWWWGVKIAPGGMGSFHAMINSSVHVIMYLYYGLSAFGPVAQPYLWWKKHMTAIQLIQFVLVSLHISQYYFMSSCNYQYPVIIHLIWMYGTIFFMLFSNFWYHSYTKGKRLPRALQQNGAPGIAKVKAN

[17] = Plasma concentration in C57BL/6J mouse at 1 mg/kg, po after 2 hrs; assay type: ADME, organism-based; parameters: dose 1 mg/kg, route oral
[18] = target: T5, Very long chain fatty acid elongase 6; assay: Inhibition of mouse ELOVL6 expressed in Pichia pastoris using palmitoyl-CoA by long chain fatty acyl-CoA elongation assay; summary of the method: as §1
[19] = target: T7, Very long chain fatty acid elongase 5 (Homo sapiens, UniProt Q9NYP7); assay: Inhibition of human ELOVL5; summary of the method: as §3
T7 sequence (Q9NYP7 whole entry): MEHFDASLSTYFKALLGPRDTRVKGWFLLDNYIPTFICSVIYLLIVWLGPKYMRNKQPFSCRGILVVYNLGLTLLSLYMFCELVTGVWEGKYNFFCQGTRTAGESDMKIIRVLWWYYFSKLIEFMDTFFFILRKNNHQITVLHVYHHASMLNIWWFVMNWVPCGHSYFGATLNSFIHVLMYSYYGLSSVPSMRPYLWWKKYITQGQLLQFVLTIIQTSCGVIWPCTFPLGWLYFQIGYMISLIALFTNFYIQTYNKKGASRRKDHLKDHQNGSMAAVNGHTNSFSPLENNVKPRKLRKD

[20] = Plasma concentration in C57BL/6J mouse at 30 mg/kg, po after 8 hrs; assay type: ADME, organism-based; parameters: dose 30 mg/kg, route oral; conditions: read-out: Concentration_plasma; summary of the method: as §2
[21] = tested on: Mus musculus; assay: Reduction of elongation index of liver lipids in C57BL/6J mouse at 1 mg/kg, po; assay type: functional, organism-based; parameters: dose 1 mg/kg
Summary of the method: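 Male C57BL/6J mice were dosed orally in 0.5% methylcellulose. [1-14C]palmitic acid, 10 μCi/body, was given intraperitoneally 1 h later. Liver was taken 2 h after dosing and saponified in KOH/ethanol at 70 °C. Labelled fatty acids were quantified by radio-HPLC, with elongation index C18/C16 expressed as % of control. Four mice per treatment.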

[22] = Volume of distribution at steady state in Sprague-Dawley rat at 1 mg/kg, iv; assay type: ADME, organism-based; parameters: dose 1 mg/kg, route intravenous; conditions: in vivo, read-out: Vdss; summary of the method: as §4
[23] = Oral bioavailability in Sprague-Dawley rat at 3 mg/kg; assay type: ADME, organism-based; conditions: in vivo; summary of the method: as §4
[24] = Cmax in Sprague-Dawley rat at 1 mg/kg, iv and 3 mg/kg, po; assay type: ADME, organism-based; conditions: in vivo; summary of the method: as §4
[25] = tested on: Mus musculus; assay: Reduction of elongation index of total fatty acids in C57BL/6J mouse liver at 30 mg/kg, po twice daily for 3 days; assay type: functional, organism-based; parameters: dose 30 mg/kg; summary of the method: as §5

IC50 [1]: > 10000 nM
SMILES: O=C(Nc1ccc(F)cc1)OCC1(c2ccccc2)OC(=O)Nc2ccc(Cl)cc21 (stereo not given)

IC50 [1]: > 10000 nM
SMILES: CS(=O)(=O)c1ccc(C(=O)NCC2(C(F)(F)F)OC(=O)Nc3ccc(Cl)cc32)cc1 (stereo not given)

IC50 [1]: 2260 nM
SMILES: CCC1(COC(=O)Nc2ccc(F)cc2)OC(=O)Nc2ccc(Cl)cc21 (stereo not given)

IC50 [1]: 1360 nM
SMILES: CC1(COC(=O)Nc2ccc(F)cc2)OC(=O)Nc2ccc(Cl)cc21 (stereo not given)

fraction unbound [2]: 0.107
concentration at 72 h [3]: > 540 nM
concentration at 2 h [4]: 11700 nM
IC50 [5]: 19 nM
IC50 [6]: 130 nM
concentration at 4 h [7]: 3700 nM
IC50 [8]: > 10000 nM
half-life [9]: 1.9 h
IC50 [10]: 3.6 nM
clearance [12]: 11 mL/min/kg
concentration at 2 h [13]: 12500 nM
concentration at 2 h [14]: 660 nM
AUC(0-inf) [15]: 4.69 µM·h
IC50 [16]: 7000 nM
concentration at 2 h [17]: 540 nM
IC50 [18]: 14 nM
IC50 [19]: > 10000 nM
concentration at 8 h [20]: 700 nM
Vd [22]: 0.7 L/kg
bioavailability [23]: 30%
Cmax [24]: 2400 nM
SMILES: O=C1Nc2ccc(-c3ccn[nH]3)cc2[C@](CNC(=O)c2ccc(F)cc2)(C(F)(F)F)O1
Activity [11]: inactive
Activity [21]: Active
Activity [25]: Active

IC50 [1]: 5030 nM
SMILES: CC(C)C1(COC(=O)Nc2ccc(F)cc2)OC(=O)Nc2ccc(Cl)cc21 (stereo not given)

IC50 [1]: > 10000 nM
SMILES: O=C1Nc2ccc(Cl)cc2C(CNC(=O)c2ccc(-c3ccccc3)cc2)(C(F)(F)F)O1 (stereo not given)

Source: ChEMBL document CHEMBL1154682, “Discovery of novel benzoxazinones as potent and orally active long chain fatty acid elongase 6 inhibitors” (J Med Chem, 2009)
